Screens: PubChem, several laboratories
An excerpt weighted towards active compounds, which were near 1.6% of everything screened.
ABCB1 block: ABCB1 efflux pump inhibitors, primary screen, cell-based, multiplex, flow cytometry, ABCG2 counter-screen; actives 0.067% (n = 190,000); inhibition, % at 6.6 µM; CCRF-Adr cells, JC-1 efflux; ATP-dependent translocase ABCB1 (Homo sapiens), P08183; in the data active = inhibition above about 40%;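 note: 0% = vehicle and 100% = reference inhibitor; higher value means more JC-1 retained so stronger ABCB1 efflux block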
Target sequence (P08183 whole entry, looked up): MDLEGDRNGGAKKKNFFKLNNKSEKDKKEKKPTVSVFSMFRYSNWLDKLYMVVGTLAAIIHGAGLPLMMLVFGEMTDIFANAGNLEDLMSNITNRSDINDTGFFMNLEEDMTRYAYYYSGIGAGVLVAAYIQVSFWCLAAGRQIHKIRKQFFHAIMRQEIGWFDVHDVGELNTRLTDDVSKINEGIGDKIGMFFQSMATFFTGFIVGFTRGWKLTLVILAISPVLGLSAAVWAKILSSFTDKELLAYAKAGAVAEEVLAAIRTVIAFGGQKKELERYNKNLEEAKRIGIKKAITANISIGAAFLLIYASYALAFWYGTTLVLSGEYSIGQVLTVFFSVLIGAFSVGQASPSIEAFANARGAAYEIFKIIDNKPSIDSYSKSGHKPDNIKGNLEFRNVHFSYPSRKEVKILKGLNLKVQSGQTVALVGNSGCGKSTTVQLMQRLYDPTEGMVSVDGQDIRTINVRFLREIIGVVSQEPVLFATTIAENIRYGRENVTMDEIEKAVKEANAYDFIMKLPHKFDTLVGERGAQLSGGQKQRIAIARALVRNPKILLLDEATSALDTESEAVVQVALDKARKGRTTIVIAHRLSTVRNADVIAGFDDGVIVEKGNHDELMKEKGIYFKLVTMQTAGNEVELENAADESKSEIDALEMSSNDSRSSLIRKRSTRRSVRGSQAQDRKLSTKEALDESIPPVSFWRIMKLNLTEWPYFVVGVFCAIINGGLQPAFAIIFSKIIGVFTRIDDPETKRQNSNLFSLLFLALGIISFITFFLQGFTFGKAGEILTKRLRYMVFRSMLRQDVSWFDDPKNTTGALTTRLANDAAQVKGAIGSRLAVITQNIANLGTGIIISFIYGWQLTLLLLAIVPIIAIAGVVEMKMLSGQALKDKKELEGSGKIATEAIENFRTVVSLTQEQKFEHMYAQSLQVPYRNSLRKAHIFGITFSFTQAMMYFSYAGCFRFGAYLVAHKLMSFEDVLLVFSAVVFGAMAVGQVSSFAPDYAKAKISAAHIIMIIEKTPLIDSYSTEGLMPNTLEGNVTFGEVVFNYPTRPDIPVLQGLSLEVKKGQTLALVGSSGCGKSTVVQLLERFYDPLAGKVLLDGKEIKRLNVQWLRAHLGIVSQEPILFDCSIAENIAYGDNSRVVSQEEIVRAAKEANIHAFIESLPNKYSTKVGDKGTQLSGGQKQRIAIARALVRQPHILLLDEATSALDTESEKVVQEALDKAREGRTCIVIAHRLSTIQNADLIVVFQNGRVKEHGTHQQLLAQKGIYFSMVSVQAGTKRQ
PHOSPHO1 block: PubChem AID 1565 | Phosphoethanolamine/phosphocholine phosphatase (Homo sapiens), Q8TCT1 | recombinant PHOSPHO1, absorbance phosphatase assay | inhibition, % at 13.3 µM | actives 1.1% (n = 290,000); in the data active = inhibition above about 60%
p47phox inh: p47phox/p22phox peptide binding inhibitors, primary screen, biochemical, uHTS, NADPH oxidase regulatory subunit; Neutrophil cytosol factor 1 (Homo sapiens), P14598; fluorescence polarization, 2 h; inhibition, % at 24.7 µM; actives 0.53% (n = 220,000); AID 1274, 2008;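 active = inhibition above about 30%, limit read from the data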;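 note: 0% = p47phox with labelled peptide and 100% = labelled peptide alone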
ABCG2 inh: ABCG2 efflux pump inhibitors, primary screen, multiplex with ABCB1, IgMXP3 cells, flow cytometry; Broad substrate specificity ATP-binding cassette transporter ABCG2 (Homo sapiens), Q9UNQ0; JC-1 efflux; inhibition, % at 6.6 µM; actives 0.1% (n = 190,000); AID 1325, 2008;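 active = inhibition above 80%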;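 note: 0% = DMSO and 100% = nicardipine control wells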
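Assay system – ABCG2 IgMXP3 and barcoded ABCB1 CCRF-Adr cell mix · Input – 3 million cells/mL in well · Reagent – JC-1 fluorescent substrate · Compound – single test compound dose, 6.6 µM final · Timing – 10 min exposure at 25 °C with rotation, no wash · Detection – flow cytometry of retained JC-1 fluorescence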
PKD1 inh: inhibitors of human PKD1 kinase, biochemical, fluorescence polarization; Serine/threonine-protein kinase D1 (Homo sapiens), Q15139; PKD1 kinase fluorescence polarization assay; inhibition, % (no concentration beside the values); actives 0.056% (n = 200,000); in the data active = inhibition above about 50%
HSV replic up: enhancers of HSV replication in host cells, fold increase, host cell viability; maximum fold increase; actives 0.005% (n = 220,000); HSV replication augmentation in cells; AID 1956, 2009; in the data active = maximum fold increase above about 1.5; inconclusive = no clear call, values can overlap the other calls; tested in PC3 cells
Numbers without * were called inactive.

COc1ccc(NC(=O)CN2C(=O)NC(C)(c3ccccc3)C2=O)cc1Cl (stereo not drawn) was read as PHOSPHO1 block 31.
`CCOc1ccc(N(C)S(=O)(=O)c2c[nH]c(C(=O)OC)c2)cc1` gave PHOSPHO1 block 65*.
N#C/C(=C\c1ccc([N+](=O)[O-])o1)c1nc2ccccc2[nH]1 was read as ABCB1 block 6, PHOSPHO1 block -4, p47phox inh -29, ABCG2 inh 26 and PKD1 inh -17.
Screening CCCOc1ccc(NC(N)=O)cc1OCCC returned ABCB1 block 0, PHOSPHO1 block -27, p47phox inh 31*, ABCG2 inh 0 and PKD1 inh 1.
Screening O=C(Cc1ccc(Cl)cc1)NNC(=O)Nc1cccc2ccccc12 returned ABCB1 block 1, PHOSPHO1 block 24, p47phox inh 60*, ABCG2 inh 2, PKD1 inh 2 and HSV replic up inactive.
CCCc1c(C(=O)N/N=C(\C)CCc2ccccc2)nnn1-c1nonc1N was read as PHOSPHO1 block 67*.
`Cc1cccc(C)c1NC(=O)C/C(N)=N/O` gave ABCB1 block 0, PHOSPHO1 block -21, p47phox inh 8, ABCG2 inh 0, PKD1 inh -2 and HSV replic up inactive.
Screening CCNC(=O)OCc1cn(-c2ccc(Cl)cc2)nn1 returned ABCB1 block 1, PHOSPHO1 block -33, p47phox inh -5, ABCG2 inh 3, PKD1 inh -2 and HSV replic up inactive.
Screening O=C(c1cc2ccccc2o1)N1CCN(c2cccc(Cl)c2)CC1 returned PHOSPHO1 block 29.
Screening CSc1nc2oc3c(c2c2nncn12)CC(C)(C)SC3 returned ABCB1 block 1, PHOSPHO1 block 78*, p47phox inh -9, ABCG2 inh 5, PKD1 inh 1 and HSV replic up inactive.
CC(C)CC1=NN2C(=N)/C(=C\c3coc4ccccc4c3=O)C(=O)N=C2S1 was read as ABCB1 block 1, PHOSPHO1 block 9, p47phox inh -41, ABCG2 inh 6, PKD1 inh -1 and HSV replic up inconclusive.
`Cc1ccc(N(C(=O)Cn2nnc(-c3cccs3)n2)C(C(=O)NC2CCCC2)c2ccncc2)cc1` (stereo not drawn) gave ABCB1 block 1, PHOSPHO1 block 60*, p47phox inh -5, ABCG2 inh 4, PKD1 inh -7 and HSV replic up inactive.
CC(C)C(OC(=O)c1cccs1)C(=O)NCc1ccco1 (stereo not drawn) was read as ABCB1 block 2, PHOSPHO1 block -27, p47phox inh -4, ABCG2 inh 31, PKD1 inh 0 and HSV replic up inactive.
Cc1ccsc1C(=O)OCC(=O)N1CCN(C(=O)c2ccco2)CC1 was read as ABCB1 block 0, PHOSPHO1 block 63*, p47phox inh 0, ABCG2 inh 1, PKD1 inh -2 and HSV replic up inactive.
N#CC1=C2SCN(c3ccc(F)cc3)CN2C(=O)CC1c1cccc(F)c1 (stereo not drawn) was read as ABCB1 block 0, PHOSPHO1 block 64*, p47phox inh -6, ABCG2 inh -1, PKD1 inh -2 and HSV replic up inactive.
`NCC12CC3CC(C1)CC(c1ccc(Br)cc1)(C3)C2` gave PHOSPHO1 block 27.
For CCc1nnc(NC(=O)CCc2ccccc2OC)s1 the results were PHOSPHO1 block 16.
Screening O=C(c1cc(COc2cccc3cnccc23)on1)N1CCCC(CCCO)C1 (stereo not drawn) returned PHOSPHO1 block 63*.
CCC(C)NC(=O)C(=O)NCC1CCCN1CC (stereo not drawn) was read as ABCB1 block 1, PHOSPHO1 block -1, p47phox inh 1, ABCG2 inh 1 and PKD1 inh -2.
Cc1ccnc2c1ccc1ccccc12 was read as PHOSPHO1 block 56.
Screening COc1ccc(S(=O)(=O)Nc2nnc(C(C)(C)C)s2)cc1 returned ABCB1 block 0, PHOSPHO1 block 98*, p47phox inh -8, ABCG2 inh -1, PKD1 inh 17 and HSV replic up inactive.
For Cc1cc(SCC(=O)NCCC2=CCCCC2)nc2ccccc12 the results were ABCB1 block 1, PHOSPHO1 block 33, p47phox inh -6, ABCG2 inh 2, PKD1 inh 7 and HSV replic up inactive.
`CCOc1ccc(-c2ccc(SCC)nn2)cc1` gave ABCB1 block 0, PHOSPHO1 block 8, p47phox inh -3, ABCG2 inh 5, PKD1 inh -5 and HSV replic up inactive.
For C=CCn1c(-c2cccn(Cc3cccc(Cl)c3)c2=O)n[nH]c1=S the results were ABCB1 block 0, PHOSPHO1 block 98*, p47phox inh -2, ABCG2 inh 0, PKD1 inh -8 and HSV replic up inactive.
N#Cc1sc(NCc2ccccc2)nc1Cl was read as ABCB1 block 0, PHOSPHO1 block 62*, p47phox inh -10, ABCG2 inh 1, PKD1 inh -2 and HSV replic up inactive.
Cc1[nH]c(=O)[nH]c(=O)c1S(=O)(=O)Nc1ccc(F)c([N+](=O)[O-])c1 was read as PHOSPHO1 block 5.
COc1ccc(OC)c(/C=N/NC(=O)CSc2cc(C)nc3c(OC)cccc23)c1 was read as ABCB1 block -1, PHOSPHO1 block 36, p47phox inh 14, ABCG2 inh -4, PKD1 inh 0 and HSV replic up inactive.
For Cc1ccc(OCc2nnc(SCC(=O)c3ccccc3)n2Cc2ccco2)cc1 the results were ABCB1 block 2, PHOSPHO1 block 92*, p47phox inh -31, ABCG2 inh 4, PKD1 inh -7 and HSV replic up inactive.
`C[C@H](NC(=O)N1CCn2c1nc1ccccc12)C(=O)NCCc1ccccc1` gave PHOSPHO1 block 54.
Screening Cc1ccccc1Cn1c(=O)n(CCC(=O)NCc2ccc3c(c2)OCO3)c(=O)c2ccccc21 returned ABCB1 block 0, PHOSPHO1 block 2, p47phox inh 37*, ABCG2 inh 1, PKD1 inh 1 and HSV replic up inactive.
For Cc1cc(C(=O)N(C)Cc2ccc(Br)cc2)no1 the results were ABCB1 block 1, PHOSPHO1 block 85*, p47phox inh -23, ABCG2 inh 4, PKD1 inh -6 and HSV replic up inactive.
